Laboratory results taken from ChEMBL document CHEMBL1157145, “Cytotoxic activity of proflavine diureas: synthesis, antitumor, evaluation and DNA binding properties of 1',1''-(acridin-3,6-diyl)-3',3''-dialkyldiureas” (Bioorg Med Chem, 2008).
Activity calls are given as the source filed them. The rule behind the calls is not given here.

Experiments:
HCT-116 [1] = assay: (§1) Cell cycle arrest in human HCT116 cells assessed as accumulation at G0/G1 phase at 4.80 uM after 48 hrs; type: functional
Outline: (§2)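 Adherent plus floating cells (5 · 10^5) collected 24 or 48 h after treatment, fixed in cold 70% ethanol at −20 °C overnight, washed in PBS. RNase A (100 µg/mL) and propidium iodide (20 µg/mL) in Vindelov's solution, 30 min at RT. Flow cytometry with 488 nm excitation, emission 585 ± 21 nm; % cells per cycle phase from DNA content histograms.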

HCT-116 [2] = assay: Antiproliferative activity against human HCT116 cells assessed as increase of floating cells in total cell population at 4.80 uM after 24 hrs; type: functional
Outline: (§3)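 Cells seeded (8 · 10^5 per 60 mm dish), allowed to settle 24 h at 37 °C, 5% CO2, then treated with a single concentration for 24 or 48 h. Adherent and floating cells counted by Coulter counter. Total cell number given as % of untreated control; floating cells as % of total cell number.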

HCT-116 [3] = assay: Antiproliferative activity against human HCT116 cells assessed as decrease in total cell population at 4.80 uM after 24 hrs; type: functional; set-up: scale not given: the % may be the effect or the level left; outline: as §3
HeLa [4] = assay: Antiproliferative activity against human HeLa cells assessed as increase of floating cells in total cell population at 3.50 uM after 24 hrs; type: functional; outline: as §3
HCT-116 [5] = assay: Induction of DNA fragmentation in human HCT116 cells after 24 hrs; type: functional, cell-based
Outline: (§4)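 HCT-116 cells were treated for 24 or 48 h. Adherent and floating cells (5 × 10^5) were pooled, fixed in cold 70% ethanol and held overnight at −20 °C. Samples were treated with RNase A (100 µg/mL) and stained with propidium iodide (20 µg/mL) in Vindelov's solution for 30 min at RT. Flow cytometry used 488 nm excitation with emission at 585 nm. Subdiploid (subG0/G1) particles were scored on a logarithmic scale, with debris gated out on FSC × SSC.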

HCT-116 [6] = assay: as §1; type: functional; outline: as §2; remark: listed apart in the source
HeLa [7] = assay: Cell cycle arrest in human HeLa cells assessed as accumulation at S phase at 3.50 uM after 48 hrs; type: functional
Outline: (§5)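 Cells seeded at 8 · 10^5 per 60 mm dish, allowed to settle 24 h (37 °C, 5% CO2), then exposed to the drug for 24 or 48 h. Adherent plus floating cells (5 · 10^5) were fixed in cold 70% ethanol at −20 °C overnight, treated with RNase A (100 µg/mL) and stained with propidium iodide (20 µg/mL) in Vindelov's solution for 30 min at RT. Flow cytometry used 488 nm excitation, FL-2 at 585 ± 21 nm, and histograms were modelled for G0/G1, S and G2/M fractions.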

HCT-116 [8] = assay: Induction of apoptosis in human HCT116 cells at 4.80 uM after 24 hrs; type: functional
Outline: (§6)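 After 24 or 48 h of drug exposure, all cells were collected, combining trypsinised adherent cells with floating cells from the medium. Cells (1 × 10^6) were fixed in cold 70% ethanol overnight at −20 °C and stained with DAPI (10 µg/mL) for 30 min in the dark at RT. Under fluorescence microscopy, 300 cells per sample were scored, with condensed or fragmented nuclei counted as apoptotic.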

HeLa [9] = assay: Antiproliferative activity against human HeLa cells assessed as decrease in total cell population at 3.50 uM after 24 hrs; type: functional; set-up: scale not given: the % may be the effect or the level left; outline: as §3
HCT-116 [10] = assay: Induction of apoptosis in human HCT116 cells at 4.80 uM after 48 hrs; type: functional; outline: as §6
HeLa [11] = assay: Antiproliferative activity against human HeLa cells assessed as increase of floating cells in total cell population at 3.50 uM after 48 hrs; type: functional; outline: as §3
HeLa [12] = assay: Cell cycle arrest in human HeLa cells assessed as accumulation at G0/G1 phase at 3.50 uM after 48 hrs; type: functional; outline: as §5
HeLa [13] = assay: Cytotoxicity against human HeLa cells after 48 hrs by MTT assay; type: functional, cell-based
DNA [14] = assay: Binding affinity to calf thymus DNA at 50 uM by circular dichroism spectrophotometric titration; type: nucleic-acid assay; details: Bos taurus
HeLa [15] = assay: Antiproliferative activity against human HeLa cells assessed as decrease in total cell population at 3.50 uM after 48 hrs; type: functional; set-up: scale not given: the % may be the effect or the level left; outline: as §3
HCT-116 [16] = assay: Induction of DNA fragmentation in human HCT116 cells after 48 hrs; type: functional, cell-based; outline: as §4
HeLa [17] = assay: Induction of apoptosis in human HeLa cells at 3.50 uM after 48 hrs; type: functional; outline: as §6
HeLa [18] = assay: Cell cycle arrest in human HeLa cells assessed as accumulation at G0/G1 phase at 3.50 uM after 24 hrs; type: functional; outline: as §5
DNA [19] = assay: Binding affinity to calf thymus DNA at 4 uM by fluorescence spectrophotometric titration; type: nucleic-acid assay; details: Bos taurus
Outline: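 ctDNA sonicated in TE buffer, concentration taken from A260 and given in base pairs. Compound (4 µM) in 0.01 M Tris, pH 7.4, 25 °C titrated with ctDNA (0–55 µM bp) until spectra stopped changing. Excitation 424 nm, slit widths 10 nm; binding constant derived from the change in emission.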

HeLa [20] = assay: Induction of apoptosis in human HeLa cells at 3.50 uM after 24 hrs; type: functional; outline: as §6
HeLa [21] = assay: Cell cycle arrest in human HeLa cells assessed as accumulation at G2/M phase at 3.50 uM after 48 hrs; type: functional; outline: as §5
HeLa [22] = assay: Cell cycle arrest in human HeLa cells assessed as accumulation at S phase at 3.50 uM after 24 hrs; type: functional; outline: as §5
HCT-116 [23] = assay: Cytotoxicity against human HCT116 cells after 72 hrs by MTT assay; type: functional, cell-based; details: Homo sapiens, HCT-116, 72 h
HCT-116 [24] = assay: Antiproliferative activity against human HCT116 cells assessed as increase of floating cells in total cell population at 4.80 uM after 48 hrs; type: functional; outline: as §3
HCT-116 [25] = assay: Cytotoxicity against human HCT116 cells after 48 hrs by MTT assay; type: functional, cell-based; details: HCT-116, 48 h
HCT-116 [26] = assay: Cell cycle arrest in human HCT116 cells assessed as accumulation at G2/M phase at 4.80 uM after 48 hrs; type: functional; outline: as §5
HCT-116 [27] = assay: Cell cycle arrest in human HCT116 cells assessed as accumulation at S phase at 4.80 uM after 48 hrs; type: functional; outline: as §5
HCT-116 [28] = assay: Antiproliferative activity against human HCT116 cells assessed as decrease in total cell population at 4.80 uM after 48 hrs; type: functional; set-up: scale not given: the % may be the effect or the level left; outline: as §3
HeLa [29] = assay: Cell cycle arrest in human HeLa cells assessed as accumulation at G2/M phase at 3.50 uM after 24 hrs; type: functional; outline: as §5
HeLa [30] = assay: Cytotoxicity against human HeLa cells after 72 hrs by MTT assay; type: functional, cell-based
[31] = in the assay text read “after 24 hrs” for “after 48 hrs”

CCCCCCNC(=O)Nc1ccc2cc3ccc(NC(=O)NCCCCCC)cc3nc2c1.Cl
Activity (HCT-116 [1]): 35.98%
Activity (HCT-116 [2]): 77.94%
Activity (HCT-116 [3]): 48.1%
Activity (HeLa [4]): 4.21%
Activity (HCT-116 [5]): Active
Activity (HCT-116 [6]): 36%
Activity (HeLa [7]): 21.55%
Activity (HCT-116 [8]): 5.67%
Activity (HeLa [9]): 87.42%
Activity (HCT-116 [10]): 12.67%
Activity (HeLa [11]): 4.41%
Activity (HeLa [12]): 66.57%
IC50 (HeLa [13]): 3.49 µM
Activity (DNA [14]): Active
Activity (HeLa [15]): 91.16%
Activity (HCT-116 [16]): Active
Activity (HeLa [17]): 1%
Activity (HeLa [18]): 59.69%
K (DNA [19]): 0.9 ×10⁵ /M
Activity (HeLa [20]): 0.75%
Activity (HeLa [21]): 11.88%
Activity (HeLa [22]): 27.08%
IC50 (HCT-116 [23]): 3.09 µM
Activity (HCT-116 [24]): 88.55%
IC50 (HCT-116 [25]): 4.76 µM
Activity (HCT-116 [26]): 41.06%
Activity (HCT-116 [26]; [31]): 45.1%
Activity (HCT-116 [27]): 22.97%
Activity (HCT-116 [27]; [31]): 21.38%
Activity (HCT-116 [28]): 19.84%
Activity (HeLa [29]): 13.24%
IC50 (HeLa [30]): 3.7 µM
